Source: ChEMBL document CHEMBL1156759, “Identification and optimization of inhibitors of Trypanosomal cysteine proteases: cruzain, rhodesain, and TbCatB” (J Med Chem, 2010)
Active and inactive are the calls of the source. No cut-off for these calls is given here.

Tested on: not listed separately
Experiment: Inhibition of recombinant Trypanosoma brucei cathepsin B after 5 mins by spectrofluorimetric analysis
Conditions: not given
Method in brief: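 Recombinant TbCatB at 258 nM in 100 mM sodium acetate pH 5.5, 5 mM DTT, 0.001% Triton X-100, preincubated with compound in DMSO for 5 min at room temperature. Z-Phe-Arg-AMC 10 μM added to start. Rate of fluorescence rise read at ex 355/em 460 nm; DMSO control wells; IC50 from curve fitting.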

SMILES	IC50
CCn1cnc2c(Nc3cccc(Cl)c3)nc(C#N)nc21	> 100000 nM
N#Cc1nc(Nc2ccc(Br)cc2)nc(NC2CCCC2)n1	> 10000 nM
N#Cc1nc(NCC(F)F)nc(Nc2cc(F)cc(F)c2)n1	1000 nM
N#Cc1nc(Nc2cccc(F)c2)nc(NC2CCCC2)n1	> 1000 nM
CCOc1nc(C#N)nc(N2CCCCC2)n1	> 1000 nM
N#Cc1nc(Nc2cccc(Cl)c2)c2ncn(C3CCCC3)c2n1	> 10000 nM
N#Cc1nc(Nc2cccc([N+](=O)[O-])c2)nc(NC2CCCC2)n1	> 1000 nM
N#Cc1nc(Nc2ccc(F)cc2)nc(NC2CCCC2)n1	> 1000 nM

Target: T1, Cruzipain (Trypanosoma cruzi, UniProt P25779)
Experiment: Inhibition of Trypanosoma cruzi cruzain after 15 mins
Conditions: read-out: IC50
Method in brief: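 Cruzain at 1.5 nM final in 100 mM acetate pH 5.5, 5 mM DTT, 0.01% Triton X-100; compounds as serial 2-fold dilutions pin-transferred in DMSO. 15 min room-temperature preincubation, then Z-FR-AMC 2 μM final. Kinetic fluorescence read at ex 340/em 450 nm. Percent inhibition from the first 60 s signal change versus no-enzyme and uninhibited controls (48 wells each).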

T1 sequence (P25779 whole entry): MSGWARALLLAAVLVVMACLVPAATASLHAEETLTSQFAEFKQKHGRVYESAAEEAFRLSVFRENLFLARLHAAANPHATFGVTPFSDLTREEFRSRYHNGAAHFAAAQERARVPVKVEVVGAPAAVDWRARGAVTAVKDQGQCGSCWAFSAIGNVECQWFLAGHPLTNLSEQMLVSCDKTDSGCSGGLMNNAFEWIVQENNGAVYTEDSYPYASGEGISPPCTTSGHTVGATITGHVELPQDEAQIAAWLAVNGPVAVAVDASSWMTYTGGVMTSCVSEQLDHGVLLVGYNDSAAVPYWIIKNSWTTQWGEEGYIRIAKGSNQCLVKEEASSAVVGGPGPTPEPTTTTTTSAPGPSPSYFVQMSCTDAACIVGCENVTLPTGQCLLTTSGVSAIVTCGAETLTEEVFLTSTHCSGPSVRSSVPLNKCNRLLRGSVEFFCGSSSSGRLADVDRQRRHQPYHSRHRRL

SMILES	IC50
CCn1cnc2c(Nc3cccc(Cl)c3)nc(C#N)nc21	18 nM
N#Cc1nc(Nc2ccc(Br)cc2)nc(NC2CCCC2)n1	1120 nM
N#Cc1nc(NCC(F)F)nc(Nc2cc(F)cc(F)c2)n1	25 nM
N#Cc1nc(Nc2cccc(F)c2)nc(NC2CCCC2)n1	79 nM
N#Cc1nc(Nc2cccc(Cl)c2)c2ncn(C3CCCC3)c2n1	40 nM
N#Cc1nc(Nc2cccc([N+](=O)[O-])c2)nc(NC2CCCC2)n1	63 nM
N#Cc1nc(Nc2ccc(F)cc2)nc(NC2CCCC2)n1	126 nM

Tested on: Trypanosoma cruzi
Experiment: Antitrypanosomal activity against Trypanosoma cruzi Y trypomastigotes infected in mouse J774 cells at 10 uM after 27 days medium replaced every 48 hrs
Assay type: functional, organism-based
Conditions: not given
Method in brief: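 Irradiated (1000 rad) J774 macrophages plated overnight, infected 2 h with Y strain trypomastigotes, parasites removed, then cultured in RPMI-1640 with compound (n = 3); untreated infected and 10 μM K777 controls per experiment. Medium replaced every 48 h over 27 days; daily phase-contrast microscopy (400×) for free trypomastigotes and host toxicity; cultures kept 14 further days to confirm cure.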

SMILES	Activity
CCn1cnc2c(Nc3cccc(Cl)c3)nc(C#N)nc21	inactive
N#Cc1nc(Nc2cccc(Cl)c2)c2ncn(C3CCCC3)c2n1	inactive

Target: T1, Cruzipain
Experiment: Inhibition of recombinant Trypanosoma cruzi cruzain after 5 mins by spectrofluorimetric analysis
Conditions: not given
Method in brief: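 Recombinant cruzain at 4 nM (activated procruzain, anion-exchange purified) in 100 mM sodium acetate pH 5.5, 5 mM DTT, 0.001% Triton X-100. Preincubated 5 min at room temperature with compound in DMSO, then Z-Phe-Arg-AMC 10 μM. Fluorescence rate read at ex 355/em 460 nm; DMSO controls; IC50 by curve fitting.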

SMILES	IC50
CCn1cnc2c(Nc3cccc(Cl)c3)nc(C#N)nc21	0.4 nM
N#Cc1nc(Nc2ccc(Br)cc2)nc(NC2CCCC2)n1	60 nM
N#Cc1nc(NCC(F)F)nc(Nc2cc(F)cc(F)c2)n1	1 nM
N#Cc1nc(Nc2cccc(F)c2)nc(NC2CCCC2)n1	10 nM
CCOc1nc(C#N)nc(N2CCCCC2)n1	90 nM
N#Cc1nc(Nc2cccc(Cl)c2)c2ncn(C3CCCC3)c2n1	0.3 nM
N#Cc1nc(Nc2cccc([N+](=O)[O-])c2)nc(NC2CCCC2)n1	1 nM
N#Cc1nc(Nc2ccc(F)cc2)nc(NC2CCCC2)n1	30 nM

Tested on: not listed separately
Experiment: Inhibition of recombinant Trypanosoma brucei rhodesain after 5 mins by spectrofluorimetric analysis
Conditions: not given
Method in brief: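 Recombinant rhodesain, 4 nM, preincubated 5 min at room temperature with compound (DMSO) in 100 mM sodium acetate pH 5.5, 5 mM DTT, 0.001% Triton X-100. Reaction started with 10 μM Z-Phe-Arg-AMC; rate of AMC fluorescence increase read at ex 355/em 460 nm. IC50 from curve fitting; DMSO-only wells as positive control.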

SMILES	IC50
CCn1cnc2c(Nc3cccc(Cl)c3)nc(C#N)nc21	10 nM
N#Cc1nc(Nc2ccc(Br)cc2)nc(NC2CCCC2)n1	100 nM
N#Cc1nc(NCC(F)F)nc(Nc2cc(F)cc(F)c2)n1	< 6 nM
N#Cc1nc(Nc2cccc(F)c2)nc(NC2CCCC2)n1	20 nM
CCOc1nc(C#N)nc(N2CCCCC2)n1	300 nM
N#Cc1nc(Nc2cccc(Cl)c2)c2ncn(C3CCCC3)c2n1	< 6 nM
N#Cc1nc(Nc2cccc([N+](=O)[O-])c2)nc(NC2CCCC2)n1	8 nM
N#Cc1nc(Nc2ccc(F)cc2)nc(NC2CCCC2)n1	40 nM
